Results as given in ChEMBL document CHEMBL2150950, “Effect of 4-aryl-2-methyl-5-nitro-1,4-dihydropyridine-3-carboxylates on the guinea pig papillary muscle and isolated human vena saphena magna that is used for coronary artery bypass grafting” (2011).
Calls of active or inactive are those of the source. No cut-off for these calls is given here.

Assays:
[1] = (§1) Ionotropic effect in guinea pig ventricle papillary muscles assessed as lengthening of 25% repolarized cardiac action potential duration time at 10^-7 M by microelectrode technique relative to untreated control (reference value: 84 to 104 APD25 ms); type: functional, Cavia porcellus, Papillary muscle
[2] = (§2) Ionotropic effect in guinea pig ventricle papillary muscles assessed as lengthening of 25% repolarized cardiac action potential duration time at 10^-6 M by microelectrode technique relative to untreated control (reference value: 84 to 104 APD25 ms); type: functional, Cavia porcellus, Papillary muscle
[3] = as §1, with “120” for “84”, “131” for “104”, “ms) in presence of 1 x 10^-6 M IKr channel blocker Sotalol” for “ms)”; type: functional, Cavia porcellus
[4] = as §2, with “10%” for “25%”, “52” for “84”, “54 APD10” for “104 APD25”, “ms) in presence of 1 x 10^-6 M IKr channel blocker Sotalol” for “ms)”; type: functional, Cavia porcellus
[5] = as §2, with “50%” for “25%”, “180” for “84”, “192 APD50” for “104 APD25”, “ms) in presence of 1 x 10^-6 M IKr channel blocker Sotalol” for “ms)”; type: functional, Cavia porcellus
[6] = as §2, with “50%” for “25%”, “10^-4” for “10^-6”, “180” for “84”, “192 APD50” for “104 APD25”, “ms) in presence of 1 x 10^-6 M IKr channel blocker Sotalol” for “ms)”; type: functional, Cavia porcellus
[7] = (§3) Ionotropic effect in guinea pig ventricle papillary muscles assessed as lengthening of 10% repolarized cardiac action potential duration time at 10^-6 M by microelectrode technique relative to untreated control (reference value: 37 to 47 APD10 ms); type: functional, Cavia porcellus, Papillary muscle
[8] = as §3, with “10^-5” for “10^-6”, “52” for “37”, “54” for “47”, “ms) in presence of 2 x 10^-5 M KATP channel blocker glibenclamide” for “ms)”; type: functional, Cavia porcellus
[9] = Ionotropic effect in guinea pig right ventricle papillary muscles assessed as contraction force at 10^-5 M by force transduction assay relative to untreated control (reference value: 100%) in presence of 3.1 x 10^-6 M inward rectifier current blocker BaCl2; type: functional, Cavia porcellus, Heart right ventricle
[10] = as §1, with “90%” for “25%”, “10^-5” for “10^-7”, “209” for “84”, “222 APD50” for “104 APD25”, “ms) in presence of 2 x 10^-5 M KATP channel blocker glibenclamide” for “ms)”; type: functional, Cavia porcellus
[11] = Ionotropic effect in guinea pig right ventricle papillary muscles assessed as contraction force at 10^-7 M by force transduction assay relative to untreated control (reference value: 100%); type: functional, Cavia porcellus, Papillary muscle
[12] = as §2, with “120” for “84”, “131” for “104”, “ms) in presence of 3.1 x 10^-6 M inward rectifier current blocker BaCl2” for “ms)”; type: functional, Cavia porcellus
[13] = (§4) Ionotropic effect in guinea pig ventricle papillary muscles assessed as lengthening of 50% repolarized cardiac action potential duration time at 10^-5 M by microelectrode technique relative to untreated control (reference value: 132 to 176 APD50 ms); type: functional, Cavia porcellus, Papillary muscle
[14] = (§5) Ionotropic effect in guinea pig ventricle papillary muscles assessed as lengthening of 90% repolarized cardiac action potential duration time at 10^-7 M by microelectrode technique relative to untreated control (reference value: 132 to 176 APD50 ms); type: functional, Cavia porcellus, Papillary muscle
[15] = Vasodilatory activity in human vena saphena magna assessed as reduction in phenylephrine-induced smooth muscle contraction at 10 uM; type: functional
Summary of the method: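 Saphenous vein rings came from 37 CABG patients. They were bathed in Tyrode's solution (mM: NaCl 137, KCl 5.4, CaCl2 1.8, MgCl2 0.9, Tris HCl 10, glucose 5; pH 7.4), equilibrated 45–60 min and washed every 15 min. Rings were precontracted with 10^-4 M phenylephrine, then given cumulative test agent at 10^-7 to 10^-4 M. Isometric relaxation was recorded, as means ± SE.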

[16] = as §3, with “10^-7” for “10^-6”, “52” for “37”, “54” for “47”, “ms) in presence of 1 x 10^-6 M IKr channel blocker Sotalol” for “ms)”; type: functional, Cavia porcellus
[17] = as §5, with “10^-6” for “10^-7”, “209” for “132”, “222” for “176”, “ms) in presence of 3.1 x 10^-6 M inward rectifier current blocker BaCl2” for “ms)”; type: functional, Cavia porcellus
[18] = as §1, with “120” for “84”, “131” for “104”, “ms) in presence of 3.1 x 10^-6 M inward rectifier current blocker BaCl2” for “ms)”; type: functional, Cavia porcellus
[19] = Ionotropic effect in guinea pig ventricle papillary muscles assessed as lengthening of 90% repolarized cardiac action potential duration time at 10^-4 M by microelectrode technique relative to untreated control (reference value: 132 to 176 APD50 ms); type: functional, Cavia porcellus, Papillary muscle
[20] = (§6) Ionotropic effect in guinea pig ventricle papillary muscles assessed as lengthening of 50% repolarized cardiac action potential duration time at 10^-6 M by microelectrode technique relative to untreated control (reference value: 132 to 176 APD50 ms); type: functional, Cavia porcellus, Papillary muscle
[21] = as §1, with “120” for “84”, “131” for “104”, “ms) in presence of 2 x 10^-5 M KATP channel blocker glibenclamide” for “ms)”; type: functional, Cavia porcellus
[22] = Ionotropic effect in guinea pig ventricle papillary muscles assessed as lengthening of 50% repolarized cardiac action potential duration time at 10^-7 M by microelectrode technique relative to untreated control (reference value: 132 to 176 APD50 ms); type: functional, Cavia porcellus, Papillary muscle
[23] = Ionotropic effect in guinea pig right ventricle papillary muscles assessed as contraction force at 10^-7 M by force transduction assay relative to untreated control (reference value: 100%) in presence of 2 x 10^-5 M KATP channel blocker glibenclamide; type: functional, Cavia porcellus, Heart right ventricle
[24] = as §3, with “10^-4” for “10^-6”, “52” for “37”, “54” for “47”, “ms) in presence of 2 x 10^-5 M KATP channel blocker glibenclamide” for “ms)”; type: functional, Cavia porcellus
[25] = as §5, with “209” for “132”, “222” for “176”, “ms) in presence of 1 x 10^-6 M IKr channel blocker Sotalol” for “ms)”; type: functional, Cavia porcellus
[26] = Ionotropic effect in guinea pig ventricle papillary muscles assessed as lengthening of 25% repolarized cardiac action potential duration time at 10^-4 M by microelectrode technique relative to untreated control (reference value: 84 to 104 APD25 ms); type: functional, Cavia porcellus, Papillary muscle
[27] = as §2, with “10^-4” for “10^-6”, “120” for “84”, “131” for “104”, “ms) in presence of 3.1 x 10^-6 M inward rectifier current blocker BaCl2” for “ms)”; type: functional, Cavia porcellus
[28] = as §2, with “120” for “84”, “131” for “104”, “ms) in presence of 1 x 10^-6 M IKr channel blocker Sotalol” for “ms)”; type: functional, Cavia porcellus
[29] = as §6, with “10^-7” for “10^-6”, “180” for “132”, “192” for “176”, “ms) in presence of 1 x 10^-6 M IKr channel blocker Sotalol” for “ms)”; type: functional, Cavia porcellus
[30] = as §4, with “10^-4” for “10^-5”, “180” for “132”, “192” for “176”, “ms) in presence of 2 x 10^-5 M KATP channel blocker glibenclamide” for “ms)”; type: functional, Cavia porcellus

SMILES: CCCOCCOC(=O)C1=C(C)NC=C([N+](=O)[O-])C1c1ccccc1OC(F)F (stereo not given)
- Time [1]: 112.7 ms
- Time [2]: 118.6 ms
- Time [3]: 130 ms
- Time [4]: 49 ms
- Time [5]: 192 ms
- Time [6]: 218.9 ms
- Time [7]: 41.4 ms
- Time [8]: 61 ms
- Activity [9]: 193%
- Time [10]: 265 ms
- Activity [11]: 108%
- Time [12]: 149.7 ms
- Time [13]: 205.8 ms
- Time [14]: 221.6 ms
- Activity [15]: Active
- Time [16]: 54.2 ms
- Time [17]: 250.7 ms
- Time [18]: 146.5 ms
- Time [19]: 256 ms
- Time [20]: 196 ms
- Time [21]: 141 ms
- Time [22]: 188.5 ms
- Activity [23]: 103%
- Time [24]: 65 ms
- Time [25]: 224.4 ms
- Time [26]: 146.9 ms
- Time [27]: 158 ms
- Time [28]: 132.9 ms
- Time [29]: 195 ms
- Time [30]: 247 ms
